For one test, the target named is PHD2 (Homo sapiens, UniProt Q9GZT9). Description: PHD2 biochemical activity assay. As to conditions: hydroxylation of CODD peptide substrate, MALDI-TOF MS.
Another test concerns the target FIH (Homo sapiens, UniProt Q9NWT6). Description: FIH MALDI-TOF hydroxylation assay. It counts as biochemical.
The next test deals with T1, JMJD2E (Homo sapiens, UniProt B2RXH2).
T1 sequence (B2RXH2 1-337): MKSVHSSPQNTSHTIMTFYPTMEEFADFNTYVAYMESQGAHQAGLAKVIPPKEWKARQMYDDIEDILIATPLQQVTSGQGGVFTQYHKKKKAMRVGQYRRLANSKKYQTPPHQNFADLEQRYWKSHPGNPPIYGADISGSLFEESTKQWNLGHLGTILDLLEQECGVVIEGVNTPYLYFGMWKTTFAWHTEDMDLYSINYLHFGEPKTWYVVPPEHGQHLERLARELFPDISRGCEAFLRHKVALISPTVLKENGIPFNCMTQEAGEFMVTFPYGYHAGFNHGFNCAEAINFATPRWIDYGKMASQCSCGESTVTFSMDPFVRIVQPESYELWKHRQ
Kind of test: MALDI-TOF MS based demethylation assay, JMJD2E. The format is biochemical. In short, it runs like this:
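Enzyme: human JMJD2E catalytic domain (residues 1-337), expressed in E. coli as N-terminal His6-tagged protein and purified by Ni-affinity chromatography. Quenched reaction mixtures are mixed with α-cyano-4-hydroxycinnamic acid matrix and analysed by MALDI-TOF MS. Percentage demethylation comes from the relative intensities of the peptide methylation states. IC50 is derived from how percentage demethylation varies across inhibitor concentrations.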

The target in a further test is T2, JMJD2A (Homo sapiens, UniProt O75164).
T2 sequence (O75164 1-1064): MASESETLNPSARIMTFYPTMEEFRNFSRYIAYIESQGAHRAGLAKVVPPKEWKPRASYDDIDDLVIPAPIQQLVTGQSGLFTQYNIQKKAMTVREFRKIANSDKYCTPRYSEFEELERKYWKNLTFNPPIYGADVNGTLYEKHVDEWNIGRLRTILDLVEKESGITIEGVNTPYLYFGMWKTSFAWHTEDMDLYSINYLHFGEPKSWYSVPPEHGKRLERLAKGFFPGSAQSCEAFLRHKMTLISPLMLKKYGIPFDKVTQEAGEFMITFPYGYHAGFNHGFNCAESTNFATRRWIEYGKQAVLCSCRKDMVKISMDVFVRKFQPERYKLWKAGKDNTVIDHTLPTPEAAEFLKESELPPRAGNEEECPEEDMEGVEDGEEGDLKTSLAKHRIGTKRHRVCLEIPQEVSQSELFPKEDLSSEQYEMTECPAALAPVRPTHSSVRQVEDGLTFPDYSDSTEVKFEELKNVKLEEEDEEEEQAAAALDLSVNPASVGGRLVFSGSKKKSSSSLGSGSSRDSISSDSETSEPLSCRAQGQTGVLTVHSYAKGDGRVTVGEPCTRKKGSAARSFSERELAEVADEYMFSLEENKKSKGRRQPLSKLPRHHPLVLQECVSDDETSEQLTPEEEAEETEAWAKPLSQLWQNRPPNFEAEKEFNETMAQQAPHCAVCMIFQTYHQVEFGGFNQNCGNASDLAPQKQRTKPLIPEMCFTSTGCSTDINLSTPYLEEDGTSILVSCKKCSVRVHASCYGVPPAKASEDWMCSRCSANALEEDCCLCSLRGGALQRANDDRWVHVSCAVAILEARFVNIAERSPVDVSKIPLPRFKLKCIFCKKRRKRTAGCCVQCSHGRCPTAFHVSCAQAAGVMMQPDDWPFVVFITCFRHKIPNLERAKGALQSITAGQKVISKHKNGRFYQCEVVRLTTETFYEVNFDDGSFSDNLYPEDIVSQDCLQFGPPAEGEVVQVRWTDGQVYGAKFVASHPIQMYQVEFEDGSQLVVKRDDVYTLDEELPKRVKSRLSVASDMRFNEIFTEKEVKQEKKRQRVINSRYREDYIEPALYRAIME
Kind of test: MALDI-TOF MS based demethylation assay, JMJD2A. The format is biochemical.

Sequence of PHD2 (Q9GZT9 whole entry): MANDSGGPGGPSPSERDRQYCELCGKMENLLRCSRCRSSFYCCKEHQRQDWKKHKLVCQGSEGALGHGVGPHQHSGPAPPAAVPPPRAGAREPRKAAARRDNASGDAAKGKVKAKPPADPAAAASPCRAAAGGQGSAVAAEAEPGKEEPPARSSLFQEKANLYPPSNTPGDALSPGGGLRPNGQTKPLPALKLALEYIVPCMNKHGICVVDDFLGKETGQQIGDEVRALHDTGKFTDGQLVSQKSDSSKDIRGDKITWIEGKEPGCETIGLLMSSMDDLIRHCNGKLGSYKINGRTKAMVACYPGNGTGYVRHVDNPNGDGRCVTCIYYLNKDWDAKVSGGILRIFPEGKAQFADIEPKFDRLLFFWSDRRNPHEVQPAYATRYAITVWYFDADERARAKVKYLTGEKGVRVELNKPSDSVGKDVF
Sequence of FIH (Q9NWT6 whole entry): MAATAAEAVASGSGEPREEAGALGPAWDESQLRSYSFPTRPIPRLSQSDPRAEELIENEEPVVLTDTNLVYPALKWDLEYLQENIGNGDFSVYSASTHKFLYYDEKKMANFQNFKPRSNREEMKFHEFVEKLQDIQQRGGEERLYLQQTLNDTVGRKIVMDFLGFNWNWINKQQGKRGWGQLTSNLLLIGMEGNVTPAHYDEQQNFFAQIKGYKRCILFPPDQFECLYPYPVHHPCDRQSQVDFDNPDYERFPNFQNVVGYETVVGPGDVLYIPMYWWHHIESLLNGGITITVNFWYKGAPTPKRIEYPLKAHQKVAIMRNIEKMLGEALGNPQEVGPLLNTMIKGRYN

In the case of `O=C(O)CNC(=O)C(=O)O` [1a, N-oxalylglycine, reference compound], at PHD2, the “inhibitory activity toward PHD2 (in words)” value is reported as “potent inhibitor of PHD2”.
For orientation: IC50 means the concentration needed to halve the response being measured. A higher IC50 goes with weaker potency in that assay. `CC(C)(C)c1ccc(S(=O)(=O)Oc2ccc(C[C@@H](NC(=O)C(=O)O)C(=O)O)cc2)cc1` [7c] gave an IC50 at FIH of 37.2 µM. At FIH (comparison of JMJD2E FDH IC50 and FIH MALDI-TOF IC50), the “selectivity of inhibition (JMJD2E) with regard to FIH” value is given as “relatively low”. At PHD2, the “inhibitory activity toward PHD2 (in words)” value is reported as “No inhibitory activity”.
Turning to `O=C(O)C(=O)N[C@H](Cc1ccc(OS(=O)(=O)c2ccccc2)cc1)C(=O)O` [7d], the IC50 is 43 µM at JMJD2E and 17 µM against JMJD2A.
As for `O=C(O)C(=O)N[C@H](Cc1ccc(OS(=O)(=O)c2ccc(F)cc2)cc1)C(=O)O` [7e], the “inhibitory activity toward PHD2 (in words)” value at PHD2 is on record as “No inhibitory activity”.
`O=C(O)C(=O)N[C@H](Cc1ccc(OS(=O)(=O)c2ccc(Br)cc2)cc1)C(=O)O` [7f] displayed a 50% inhibitory concentration (IC50) on FIH of 60.2 µM. Also, the “inhibitory activity toward PHD2 (in words)” value against PHD2 was “No inhibitory activity”.
In the case of `O=C(O)C(=O)N[C@H](Cc1ccc(OCc2ccccc2[N+](=O)[O-])cc1)C(=O)O` [10k], half-maximal inhibition against JMJD2E (IC50) required 47 µM.
